In ChEMBL document CHEMBL4261600 (Eur J Med Chem, 2018):

How the values were obtained:
[1] = tested on: Tyrosine-protein kinase ABL1 (Homo sapiens), P00519 [F317L]; test: Binding affinity to human phosphorylated ABL1 F317L mutant (S229 to K512 residues) expressed in mammalian expression system assessed as remaining unbound target protein level at 1000 nM by Kinomescan method relative to control
Method in brief: (§1)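 Single-point competition binding screen across a panel of 468 kinases and mutants, with the inhibitor at 1 μM. Binding is read out as percent of a DMSO control, and targets below 1 percent control were classed as strong binders.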

[2] = tested on: Tyrosine-protein kinase ABL1 (Homo sapiens), P00519 [M351T]; test: Binding affinity to human phosphorylated ABL1 M351T mutant (S229 to K512 residues) expressed in mammalian expression system assessed as remaining unbound target protein level at 1000 nM by Kinomescan method relative to control; method in brief: as §1
[3] = target: Tyrosine-protein kinase receptor UFO (Homo sapiens) (UniProt P30530); test: Binding affinity to wild-type human partial length AXL (R497 to Y821 residues) expressed in bacterial expression system assessed as remaining unbound target protein level at 1000 nM by Kinomescan method relative to control
Method in brief: (§2)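 KINOMEscan competition binding profile across a panel of 468 kinases and mutants, with the inhibitor tested at a single concentration of 1 μM. Binding is reported as percent of control, meaning signal relative to a DMSO control.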

[4] = target: Serine/threonine-protein kinase Chk2 (Homo sapiens) (UniProt O96017); test: Binding affinity to wild-type human partial length CHEK2 (S253 to E574 residues) expressed in bacterial expression system assessed as remaining unbound target protein level at 1000 nM by Kinomescan method relative to control
[5] = target: Epidermal growth factor receptor (Homo sapiens) (UniProt P00533); test: Binding affinity to human partial length EGFR E746-A750del mutant expressed in bacterial expression system assessed as remaining unbound target protein level at 1000 nM by Kinomescan method relative to control
Method in brief: (§3)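 KINOMEscan competition-binding profiling across the panel of 468 kinases and mutants, with inhibitor tested at 1 μM. Binding is expressed as percent of control, with DMSO as the reference control.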

[6] = tested on: Epidermal growth factor receptor (Homo sapiens), P00533 [G719S]; test: Binding affinity to human partial length EGFR G719S mutant (R669 to V1011 residues) expressed in bacterial expression system assessed as remaining unbound target protein level at 1000 nM by Kinomescan method relative to control; method in brief: as §3
[7] = target: Mitogen-activated protein kinase 15 (Homo sapiens) (UniProt Q8TD08); test: Binding affinity to wild-type human partial length ERK8 (M1 to P437 residues) expressed in bacterial expression system assessed as remaining unbound target protein level at 1000 nM by Kinomescan method relative to control
Mitogen-activated protein kinase 15 (Homo sapiens), sequence (Q8TD08 whole entry, the tested form may be a part): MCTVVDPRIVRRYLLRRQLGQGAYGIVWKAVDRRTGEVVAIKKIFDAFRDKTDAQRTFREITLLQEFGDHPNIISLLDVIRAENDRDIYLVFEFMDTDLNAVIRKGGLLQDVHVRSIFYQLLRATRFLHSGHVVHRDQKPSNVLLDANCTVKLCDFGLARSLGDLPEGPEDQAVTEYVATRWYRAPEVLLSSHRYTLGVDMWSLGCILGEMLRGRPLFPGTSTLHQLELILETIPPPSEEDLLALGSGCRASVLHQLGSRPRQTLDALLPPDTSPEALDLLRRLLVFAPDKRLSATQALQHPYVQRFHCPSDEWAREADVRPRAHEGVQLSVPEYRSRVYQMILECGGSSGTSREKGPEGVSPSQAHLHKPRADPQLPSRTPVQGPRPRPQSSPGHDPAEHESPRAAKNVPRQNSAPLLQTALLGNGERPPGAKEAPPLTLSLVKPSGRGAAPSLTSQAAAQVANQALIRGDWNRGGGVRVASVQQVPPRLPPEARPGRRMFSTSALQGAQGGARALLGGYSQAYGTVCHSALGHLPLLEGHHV
Method in brief: (§4)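 KINOMEscan binding panel of 468 kinases/mutants. Inhibitor was tested at a single concentration of 1 μM. Binding is reported as percent of control, defined relative to a DMSO control.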

[8] = target: Tyrosine-protein kinase Fyn (Homo sapiens) (UniProt P06241); test: Binding affinity to wild-type human partial length FYN (T243 to L534 residues) expressed in bacterial expression system assessed as remaining unbound target protein level at 1000 nM by Kinomescan method relative to control
[9] = target: Tyrosine-protein kinase JAK1 (Homo sapiens) (UniProt P23458); test: Binding affinity to wild-type human partial length JAK1 JH2 pseudokinase domain (R537 to D855 residues) expressed in mammalian expression system assessed as remaining unbound target protein level at 1000 nM by Kinomescan method relative to control; method in brief: as §4
Tyrosine-protein kinase JAK1 (Homo sapiens), sequence (P23458 whole entry, the tested form may be a part): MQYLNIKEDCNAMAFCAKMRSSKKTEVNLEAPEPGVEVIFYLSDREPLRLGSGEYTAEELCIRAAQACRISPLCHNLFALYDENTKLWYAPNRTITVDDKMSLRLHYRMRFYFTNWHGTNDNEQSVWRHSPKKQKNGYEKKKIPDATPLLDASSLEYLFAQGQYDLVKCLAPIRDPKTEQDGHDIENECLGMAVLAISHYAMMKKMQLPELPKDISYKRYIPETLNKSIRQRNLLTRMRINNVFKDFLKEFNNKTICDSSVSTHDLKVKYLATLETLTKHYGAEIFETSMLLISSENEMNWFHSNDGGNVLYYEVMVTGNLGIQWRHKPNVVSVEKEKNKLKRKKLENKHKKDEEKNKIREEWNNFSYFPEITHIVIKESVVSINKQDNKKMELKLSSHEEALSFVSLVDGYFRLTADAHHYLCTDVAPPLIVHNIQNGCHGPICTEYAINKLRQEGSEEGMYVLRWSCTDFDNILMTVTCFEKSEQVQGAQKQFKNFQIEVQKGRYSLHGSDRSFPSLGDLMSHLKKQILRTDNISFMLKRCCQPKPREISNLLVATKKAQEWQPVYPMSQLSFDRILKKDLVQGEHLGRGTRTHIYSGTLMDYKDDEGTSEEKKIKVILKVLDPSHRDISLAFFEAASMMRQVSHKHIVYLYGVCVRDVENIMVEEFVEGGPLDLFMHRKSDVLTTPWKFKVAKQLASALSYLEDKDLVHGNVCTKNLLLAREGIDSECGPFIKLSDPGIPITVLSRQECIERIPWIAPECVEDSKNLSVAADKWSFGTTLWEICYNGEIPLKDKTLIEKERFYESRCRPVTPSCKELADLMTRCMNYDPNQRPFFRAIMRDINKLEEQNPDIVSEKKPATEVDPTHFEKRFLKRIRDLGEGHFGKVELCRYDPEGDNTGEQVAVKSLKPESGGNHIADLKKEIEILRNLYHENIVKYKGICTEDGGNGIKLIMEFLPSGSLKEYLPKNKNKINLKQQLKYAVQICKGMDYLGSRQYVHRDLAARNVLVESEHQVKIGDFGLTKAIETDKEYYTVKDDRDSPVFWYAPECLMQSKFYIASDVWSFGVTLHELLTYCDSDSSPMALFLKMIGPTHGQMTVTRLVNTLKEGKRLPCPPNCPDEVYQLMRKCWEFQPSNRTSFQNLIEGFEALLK

[10] = target: Leucine-rich repeat serine/threonine-protein kinase 2 (Homo sapiens) (UniProt Q5S007); test: Binding affinity to wild-type human partial length LRRK2 (H970 to E2527 residues) expressed in mammalian expression system assessed as remaining unbound target protein level at 1000 nM by Kinomescan method relative to control
[11] = tested on: Hepatocyte growth factor receptor (Homo sapiens), P08581 [Y1235D]; test: Binding affinity to human partial length MET Y1235D mutant (D1010 to S1367 residues) expressed in bacterial expression system assessed as remaining unbound target protein level at 1000 nM by Kinomescan method relative to control; method in brief: as §3
[12] = target: Mitogen-activated protein kinase kinase kinase 11 (Homo sapiens) (UniProt Q16584); test: Binding affinity to wild-type human partial length MLK3 (I77 to W399 residues) expressed in bacterial expression system assessed as remaining unbound target protein level at 1000 nM by Kinomescan method relative to control
[13] = target: Phosphorylase b kinase gamma catalytic chain, liver/testis isoform (Homo sapiens) (UniProt P15735); test: Binding affinity to wild-type human partial length PHKG2 (M1 to W300 residues) expressed in bacterial expression system assessed as remaining unbound target protein level at 1000 nM by Kinomescan method relative to control; method in brief: as §4
[14] = target: Phosphatidylinositol 4-phosphate 3-kinase C2 domain-containing subunit beta (Homo sapiens) (UniProt O00750); test: Binding affinity to wild-type human partial length PIK3C2B (M1 to L1634 residues) expressed in mammalian expression system assessed as remaining unbound target protein level at 1000 nM by Kinomescan method relative to control
Phosphatidylinositol 4-phosphate 3-kinase C2 domain-containing subunit beta (Homo sapiens), sequence (O00750 whole entry, the tested form may be a part, canonical isoform): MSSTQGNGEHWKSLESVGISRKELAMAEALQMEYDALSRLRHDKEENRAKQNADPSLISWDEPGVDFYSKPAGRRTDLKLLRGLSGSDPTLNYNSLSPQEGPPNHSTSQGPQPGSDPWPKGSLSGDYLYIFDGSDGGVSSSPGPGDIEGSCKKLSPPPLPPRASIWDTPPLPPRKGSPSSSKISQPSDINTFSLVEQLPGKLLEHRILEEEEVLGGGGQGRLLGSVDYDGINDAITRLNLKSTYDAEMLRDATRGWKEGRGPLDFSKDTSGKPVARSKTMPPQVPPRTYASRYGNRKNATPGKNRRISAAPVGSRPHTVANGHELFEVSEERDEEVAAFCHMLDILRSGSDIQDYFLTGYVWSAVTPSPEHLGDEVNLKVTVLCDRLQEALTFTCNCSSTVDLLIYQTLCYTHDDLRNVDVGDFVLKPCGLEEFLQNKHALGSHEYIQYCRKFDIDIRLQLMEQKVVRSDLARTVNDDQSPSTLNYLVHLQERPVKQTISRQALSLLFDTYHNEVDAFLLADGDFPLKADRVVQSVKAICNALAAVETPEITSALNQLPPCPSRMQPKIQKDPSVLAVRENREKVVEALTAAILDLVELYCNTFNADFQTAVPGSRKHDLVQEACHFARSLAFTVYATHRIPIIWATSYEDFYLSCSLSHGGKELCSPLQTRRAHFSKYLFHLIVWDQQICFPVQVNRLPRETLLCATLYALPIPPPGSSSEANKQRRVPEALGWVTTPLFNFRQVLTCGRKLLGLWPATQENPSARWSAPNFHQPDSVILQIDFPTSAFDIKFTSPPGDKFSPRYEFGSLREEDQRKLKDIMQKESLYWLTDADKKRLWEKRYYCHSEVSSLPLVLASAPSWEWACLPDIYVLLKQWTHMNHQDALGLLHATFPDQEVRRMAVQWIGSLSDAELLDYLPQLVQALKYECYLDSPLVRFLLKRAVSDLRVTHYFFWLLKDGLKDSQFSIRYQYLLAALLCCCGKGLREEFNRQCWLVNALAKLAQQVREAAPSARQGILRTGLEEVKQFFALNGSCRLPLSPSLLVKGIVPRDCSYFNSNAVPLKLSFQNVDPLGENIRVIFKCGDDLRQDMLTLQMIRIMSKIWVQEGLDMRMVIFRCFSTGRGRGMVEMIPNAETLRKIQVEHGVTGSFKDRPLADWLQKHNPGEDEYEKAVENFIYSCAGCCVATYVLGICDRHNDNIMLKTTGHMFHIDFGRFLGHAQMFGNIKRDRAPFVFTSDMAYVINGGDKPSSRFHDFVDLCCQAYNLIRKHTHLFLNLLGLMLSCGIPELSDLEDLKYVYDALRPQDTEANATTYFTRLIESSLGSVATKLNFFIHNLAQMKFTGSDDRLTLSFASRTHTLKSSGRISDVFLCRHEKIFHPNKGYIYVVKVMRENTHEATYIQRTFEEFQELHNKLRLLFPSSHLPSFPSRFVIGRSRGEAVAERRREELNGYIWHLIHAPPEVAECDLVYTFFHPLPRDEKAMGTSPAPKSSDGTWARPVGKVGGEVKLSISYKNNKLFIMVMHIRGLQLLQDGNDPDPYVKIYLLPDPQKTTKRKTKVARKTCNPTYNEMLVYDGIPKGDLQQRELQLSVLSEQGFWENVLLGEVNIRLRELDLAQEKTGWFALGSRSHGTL

[15] = tested on: Phosphatidylinositol 4,5-bisphosphate 3-kinase catalytic subunit alpha isoform (Homo sapiens), P42336 [H1047Y]; test: Binding affinity to human partial length PIK3CA H1047Y mutant (R108 to N1068 residues) expressed in mammalian expression system assessed as remaining unbound target protein level at 1000 nM by Kinomescan method relative to control; method in brief: as §3
[16] = target: Serine/threonine-protein kinase N1 (Homo sapiens) (UniProt Q16512); test: Binding affinity to wild-type human partial length PKN1 (E598 to C948 residues) expressed in bacterial expression system assessed as remaining unbound target protein level at 1000 nM by Kinomescan method relative to control
[17] = target: Receptor-interacting serine/threonine-protein kinase 2 (Homo sapiens) (UniProt O43353); test: Binding affinity to wild-type human partial length RIPK2 (M1 to K310 residues) expressed in bacterial expression system assessed as remaining unbound target protein level at 1000 nM by Kinomescan method relative to control
Receptor-interacting serine/threonine-protein kinase 2 (Homo sapiens), sequence (O43353 whole entry, the tested form may be a part): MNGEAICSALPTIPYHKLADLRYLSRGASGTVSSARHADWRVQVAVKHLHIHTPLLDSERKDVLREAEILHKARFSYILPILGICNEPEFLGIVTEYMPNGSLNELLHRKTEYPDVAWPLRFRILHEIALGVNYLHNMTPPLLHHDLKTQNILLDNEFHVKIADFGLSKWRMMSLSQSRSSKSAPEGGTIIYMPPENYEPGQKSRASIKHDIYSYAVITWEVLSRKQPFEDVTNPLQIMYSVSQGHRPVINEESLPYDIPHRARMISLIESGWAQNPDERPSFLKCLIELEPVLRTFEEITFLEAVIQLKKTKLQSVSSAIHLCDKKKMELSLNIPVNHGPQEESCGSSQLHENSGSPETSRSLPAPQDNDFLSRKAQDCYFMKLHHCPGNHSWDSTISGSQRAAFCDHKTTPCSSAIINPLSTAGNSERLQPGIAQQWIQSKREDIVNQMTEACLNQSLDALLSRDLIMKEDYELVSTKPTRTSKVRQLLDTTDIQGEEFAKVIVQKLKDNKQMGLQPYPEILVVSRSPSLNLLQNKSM

[18] = target: Dual serine/threonine and tyrosine protein kinase (Homo sapiens) (UniProt Q6XUX3); test: Binding affinity to wild-type human full length RIPK5 (M1 to T929 residues) expressed in mammalian expression system assessed as remaining unbound target protein level at 1000 nM by Kinomescan method relative to control; method in brief: as §2
Dual serine/threonine and tyrosine protein kinase (Homo sapiens), sequence (Q6XUX3 whole entry, the tested form may be a part): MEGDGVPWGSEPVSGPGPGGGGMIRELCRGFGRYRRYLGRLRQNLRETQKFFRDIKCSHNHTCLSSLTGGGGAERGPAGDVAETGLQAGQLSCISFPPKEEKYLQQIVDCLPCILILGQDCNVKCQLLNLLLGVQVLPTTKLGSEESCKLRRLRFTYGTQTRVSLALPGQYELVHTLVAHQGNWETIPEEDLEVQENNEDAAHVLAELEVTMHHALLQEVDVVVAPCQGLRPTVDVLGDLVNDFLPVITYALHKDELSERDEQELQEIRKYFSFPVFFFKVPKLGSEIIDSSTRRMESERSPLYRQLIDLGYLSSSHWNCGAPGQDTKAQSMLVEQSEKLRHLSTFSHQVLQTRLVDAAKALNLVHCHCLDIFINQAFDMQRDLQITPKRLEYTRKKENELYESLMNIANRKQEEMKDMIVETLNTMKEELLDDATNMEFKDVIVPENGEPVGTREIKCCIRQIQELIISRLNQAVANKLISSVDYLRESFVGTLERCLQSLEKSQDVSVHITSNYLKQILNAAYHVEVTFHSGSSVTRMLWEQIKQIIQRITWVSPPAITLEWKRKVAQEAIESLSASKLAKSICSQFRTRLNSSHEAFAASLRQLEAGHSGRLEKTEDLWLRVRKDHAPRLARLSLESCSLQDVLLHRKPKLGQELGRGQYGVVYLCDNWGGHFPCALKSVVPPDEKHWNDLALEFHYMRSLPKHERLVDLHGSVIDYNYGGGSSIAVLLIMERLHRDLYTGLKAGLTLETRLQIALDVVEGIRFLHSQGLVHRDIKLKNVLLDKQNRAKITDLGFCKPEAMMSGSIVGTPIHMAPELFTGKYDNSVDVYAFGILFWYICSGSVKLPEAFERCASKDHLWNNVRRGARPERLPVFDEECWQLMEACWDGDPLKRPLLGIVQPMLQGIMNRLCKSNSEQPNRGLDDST

[19] = target: Ribosomal protein S6 kinase alpha-2 (Homo sapiens) (UniProt Q15349); test: Binding affinity to wild-type human partial length N-terminal RSK3 kinase domain 1 (M1 to Q385 residues) expressed in bacterial expression system assessed as remaining unbound target protein level at 1000 nM by Kinomescan method relative to control
[20] = species on record: Homo sapiens; test: Selectivity ratio of IC50 for recombinant GST-tagged human full length CDK14/cyclin Y (2 to end residues) to IC50 for recombinant full length His-tagged human CDK9/CyclinT1
[21] = tested on: Mitogen-activated protein kinase kinase kinase 12 (DLK); test: Binding affinity to wild-type human full length DLK (M1 to P859 residues) expressed in mammalian expression system assessed as remaining unbound target protein level at 1000 nM by Kinomescan method relative to control

SMILES: COCCN[C@H]1CC[C@H](Nc2cc(-c3csc(NCC4(C#N)CCOCC4)n3)c(Cl)cn2)CC1
- Activity [1]: 100%
- Activity [2]: 100%
- Activity [3]: 91%
- Activity [4]: 90%
- Activity [5]: 83%
- Activity [6]: 82%
- Activity [7]: 86%
- Activity [8]: 83%
- Activity [9]: 57%
- Activity [10]: 100%
- Activity [11]: 96%
- Activity [12]: 85%
- Activity [13]: 99%
- Activity [14]: 100%
- Activity [15]: 54%
- Activity [16]: 87%
- Activity [17]: 96%
- Activity [18]: 95%
- Activity [19]: 90%
- Ratio IC50 [20]: > 1000
- Activity [21]: 100%
